Columns and labels:
Oxytocin receptor = target: T1, Oxytocin receptor (Homo sapiens, UniProt P30559); experiment: Displacement of [3H]oxytocin from human Oxytocin receptor
T1 sequence (P30559 whole entry): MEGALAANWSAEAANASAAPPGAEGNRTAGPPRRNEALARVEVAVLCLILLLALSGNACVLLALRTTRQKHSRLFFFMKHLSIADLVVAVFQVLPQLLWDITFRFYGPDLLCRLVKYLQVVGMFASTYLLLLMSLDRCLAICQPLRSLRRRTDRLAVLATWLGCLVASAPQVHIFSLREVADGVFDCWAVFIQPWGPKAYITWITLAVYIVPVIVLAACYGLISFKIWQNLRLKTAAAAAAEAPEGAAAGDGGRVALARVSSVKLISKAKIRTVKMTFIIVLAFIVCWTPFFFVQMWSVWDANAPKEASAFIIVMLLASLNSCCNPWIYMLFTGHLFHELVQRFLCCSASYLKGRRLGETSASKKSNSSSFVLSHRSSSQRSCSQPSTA

[1] = Lipophilicity of the compound measured as CHI LogD by HPLC; type: physicochemical
Plasma clearance in rat = conditions: in vivo
[2] = Half life in rat; type: ADME; conditions: in vivo
[3] = Bioavailability in rat; type: ADME, organism-based; conditions: in vivo
[4] = Per oral administration of 5 mg/Kg of dose required for measuring Area under concentration of curve in rat; type: ADME; conditions: in vivo
Procedure, shortened: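 Rats (n=2) received 5 mg/kg in 5% DMSO/95% PEG400. Plasma exposure is reported as AUC in h ng mL−1.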

[5] = Volume of distribution in rat; type: ADME, organism-based; conditions: in vivo, read-out: Vdss
Plasma clearance in dog = conditions: in vivo
[6] = Volume of distribution in dog; type: ADME, organism-based, Canis lupus familiaris; conditions: in vivo, read-out: Vdss
Vasopressin V1b receptor = target: T2, Vasopressin V1b receptor (Homo sapiens, UniProt P47901); experiment: Displacement of [3H]vasopressin from human V1b vasopressin receptor
T2 sequence (P47901 whole entry): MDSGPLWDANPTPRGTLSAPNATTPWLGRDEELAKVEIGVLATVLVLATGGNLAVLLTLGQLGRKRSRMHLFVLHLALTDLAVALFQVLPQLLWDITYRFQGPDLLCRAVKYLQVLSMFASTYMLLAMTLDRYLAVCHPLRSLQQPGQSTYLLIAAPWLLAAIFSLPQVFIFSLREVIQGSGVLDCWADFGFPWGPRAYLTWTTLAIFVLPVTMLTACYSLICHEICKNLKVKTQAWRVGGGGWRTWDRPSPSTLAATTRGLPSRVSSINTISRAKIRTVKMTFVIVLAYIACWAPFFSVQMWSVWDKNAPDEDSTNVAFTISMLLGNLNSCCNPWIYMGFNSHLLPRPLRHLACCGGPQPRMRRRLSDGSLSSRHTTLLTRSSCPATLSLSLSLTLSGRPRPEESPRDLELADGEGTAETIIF

Vasopressin V1a receptor = Vasopressin V1a receptor (Homo sapiens, UniProt P37288); experiment: Displacement of [3H]vasopressin from human V1a vasopressin receptor
Vasopressin V1a receptor, sequence (P37288 whole entry): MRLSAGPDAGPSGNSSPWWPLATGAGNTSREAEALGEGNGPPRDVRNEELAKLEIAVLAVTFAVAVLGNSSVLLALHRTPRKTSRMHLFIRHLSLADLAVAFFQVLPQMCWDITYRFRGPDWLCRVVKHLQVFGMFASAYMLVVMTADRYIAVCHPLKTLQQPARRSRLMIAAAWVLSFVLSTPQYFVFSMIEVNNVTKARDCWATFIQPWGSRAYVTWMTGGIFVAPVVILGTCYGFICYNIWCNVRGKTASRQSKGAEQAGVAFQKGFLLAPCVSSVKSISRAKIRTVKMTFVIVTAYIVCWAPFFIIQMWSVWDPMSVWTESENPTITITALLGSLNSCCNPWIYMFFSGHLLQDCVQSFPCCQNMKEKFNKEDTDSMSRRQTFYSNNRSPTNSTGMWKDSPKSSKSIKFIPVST

[7] = Per oral administration of 5 mg/Kg of dose required for measuring Area under concentration of curve in dog; type: ADME, Canis lupus familiaris; conditions: in vivo
[8] = Bioavailability in dog; type: ADME, organism-based, Canis lupus familiaris; conditions: in vivo
[9] = Per oral administration of 0.6 mg/Kg of dose required for measuring Area under concentration of curve in dog; type: ADME, Canis lupus familiaris; conditions: in vivo
Procedure, shortened: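 Dogs (n=1) received 0.6 mg/kg in either 5% DMSO/95% PEG400 or 5% DMSO/95% labrafil. Exposure is given as plasma AUC in h ng mL−1.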

Vasopressin V2 receptor = Vasopressin V2 receptor (Homo sapiens, UniProt P30518); experiment: Displacement of [3H]oxytocin from human V2 vasopressin receptor
Vasopressin V2 receptor, sequence (P30518 whole entry): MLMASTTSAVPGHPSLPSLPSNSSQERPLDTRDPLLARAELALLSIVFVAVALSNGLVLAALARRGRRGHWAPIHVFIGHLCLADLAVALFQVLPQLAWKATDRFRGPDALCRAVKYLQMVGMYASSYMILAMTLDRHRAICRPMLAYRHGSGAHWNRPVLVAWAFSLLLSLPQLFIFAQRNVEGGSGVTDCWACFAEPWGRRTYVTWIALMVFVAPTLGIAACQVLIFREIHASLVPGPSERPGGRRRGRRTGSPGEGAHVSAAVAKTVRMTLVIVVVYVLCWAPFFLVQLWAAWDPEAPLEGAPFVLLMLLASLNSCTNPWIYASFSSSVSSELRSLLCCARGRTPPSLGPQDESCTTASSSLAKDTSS

[10] = Per oral administration of 0.6 mg/Kg of dose required for measuring Area under concentration of curve in dog; conditions: in vivo

SMILES | Ki (Oxytocin receptor) [nM] | chromatographic logD [1] | AUC [4] [ng·h/mL] | further results
CC(=O)Nc1cccc([C@H](C(=O)NC(C)(C)C)N2C(=O)[C@@H](C3Cc4ccccc4C3)NC(=O)[C@H]2CC(C)C)c1 | 6.31 | – | – | –
CC(C)C[C@@H]1C(=O)N[C@H](C2Cc3ccccc3C2)C(=O)N1[C@H](C(=O)NC(C)C)c1ccc(C(F)(F)F)cc1 | 79.4 | – | – | –
CC(C)C[C@@H]1C(=O)N[C@H](C2Cc3ccccc3C2)C(=O)N1[C@@H](C(=O)NC(C)(C)C)c1ccccc1 | 5.01 | – | – | –
CC(C)C[C@@H]1CN[C@H](C2Cc3ccccc3C2)C(=O)N1[C@@H](C(=O)NC(C)C)c1ccccc1 | 316 | – | – | –
C=CCN1C(=O)[C@@H](CC(C)C)N([C@@H](C(=O)NC(C)C)c2ccccc2)C(=O)[C@H]1C1Cc2ccccc2C1 | 63.1 | – | – | –
CC(C)C[C@@H]1C(=O)N[C@H](C2Cc3ccccc3C2)C(=O)N1[C@@H](C(=O)NC(C)C)c1ccc(S(C)(=O)=O)cc1 | 10 | 2.4 | 60 | CL (Plasma clearance in rat): 21 mL/min/kg; half-life [2]: 90 min; bioavailability [3]: 3%; Vd [5]: 0.7 L/kg
Cc1ccc([C@@H](C(=O)NC(C)C)N2C(=O)[C@@H](C3Cc4ccccc4C3)NC(=O)[C@H]2CC(C)C)cc1 | 50.1 | – | – | –
CC(C)C[C@@H]1C(=O)N[C@H](C2Cc3ccccc3C2)C(=O)N1[C@@H](C(=O)NC(C)C)c1ccc(F)cc1F | – | – | – | CL (Plasma clearance in dog): 11 mL/min/kg; Vd [6]: 1.2 L/kg; Ki (Vasopressin V1b receptor): > 6310 nM; Ki (Vasopressin V1a receptor): > 6310 nM; AUC [7]: 121 ng·h/mL; F [8]: 33%; AUC [9]: 291 ng·h/mL; Ki (Vasopressin V2 receptor): 631 nM
CC(C)C[C@@H]1C(=O)N[C@H](C2Cc3ccccc3C2)C(=O)N1[C@H](C(=O)NC(C)C)c1ccc(C(N)=O)cc1 | 158 | – | – | –
CC(C)C[C@@H]1C(=O)N[C@H](C2Cc3ccccc3C2)C(=O)N1[C@@H](C(=O)NC(C)(C)C)c1ccc(OC(F)(F)F)cc1 | 5.01 | 4.1 | 85 | –
CC(C)C[C@@H]1C(=O)N[C@H](C2Cc3ccccc3C2)C(=O)N1[C@@H](C(=O)NC(C)C)c1ccc(C(N)=O)cc1 | 31.6 | 1.8 | 44 | –
COc1ccc([C@@H](C(=O)NC(C)(C)C)N2C(=O)[C@@H](C3Cc4ccccc4C3)NC(=O)[C@H]2CC(C)C)cc1 | 39.8 | – | – | –
CC(C)C[C@@H]1C(=O)N[C@H](C2Cc3ccccc3C2)C(=O)N1[C@H](C(=O)NC(C)C)c1ccc(S(C)(=O)=O)cc1 | 100 | – | – | –
CC(C)C[C@@H]1C(=O)N[C@H](C2Cc3ccccc3C2)C(=O)N1[C@H](C(=O)NC(C)(C)C)c1ccccc1 | 79.4 | – | – | –
CC(C)C[C@@H]1C(=O)N[C@H](C2Cc3ccccc3C2)C(=O)N1[C@@H](C(=O)NC(C)C)c1ccc(C(F)(F)F)cc1 | 5.01 | 3.7 | 280 | –
CC(C)C[C@@H]1C(=O)N[C@H](C2Cc3ccccc3C2)C(=O)N1[C@H](C(=O)NC(C)(C)C)c1ccc(Cl)cc1 | 158 | – | – | –
CC(C)C[C@@H]1C(=O)N[C@H](C2Cc3ccccc3C2)C(=O)N1[C@H](C(=O)NC(C)C)c1ccccc1 | 50.1 | – | – | –
CC(C)C[C@@H]1C(=O)N[C@H](C2Cc3ccccc3C2)C(=O)N1[C@H](C(=O)NC(C)C)c1ccc(N(C)C)cc1 | 25.1 | – | – | –
CC(C)C[C@@H]1C(=O)N[C@H](C2Cc3ccccc3C2)C(=O)N1[C@@H](C(=O)NC(C)(C)C)c1cccc(N2CCN(C)CC2)c1 | 158 | – | – | –
CC(C)C[C@@H]1C(=O)N[C@H](C2Cc3ccccc3C2)C(=O)N1[C@H](C(=O)NC(C)(C)C)c1ccc(OC(F)(F)F)cc1 | 158 | – | – | –
CC(=O)Nc1ccc([C@@H](C(=O)NC(C)C)N2C(=O)[C@@H](C3Cc4ccccc4C3)NC(=O)[C@H]2CC(C)C)cc1 | 126 | – | – | –
CC(C)C[C@@H]1C(=O)N[C@H](C2Cc3ccccc3C2)C(=O)N1[C@@H](C(=O)NC(C)(C)C)c1ccc(N2CCN(C)CC2)cc1 | 25.1 | – | – | –
CC(C)C[C@@H]1C(=O)N[C@H](C2Cc3ccccc3C2)C(=O)N1[C@H](C(=O)NC(C)C)c1ccc(F)cc1 | 100 | – | – | –

Further lines, with some results ahead:

Ki (Oxytocin receptor) [nM] | chromatographic logD [1] | AUC [4] [ng·h/mL] | SMILES | further results
3.16 | 3.4 | 287 | CC(C)C[C@@H]1C(=O)N[C@H](C2Cc3ccccc3C2)C(=O)N1[C@@H](C(=O)NC(C)C)c1ccc(N(C)C)cc1 | CL (Plasma clearance in dog): 15 mL/min/kg; Vd [6]: 1.7 L/kg; Ki (Vasopressin V1b receptor): > 50100 nM; CL (Plasma clearance in rat): 48 mL/min/kg; AUC [10]: 335 ng·h/mL; half-life [2]: 72 min; Ki (Vasopressin V1a receptor): > 39800 nM; bioavailability [3]: 5%; Vd [5]: 2.3 L/kg; bioavailability [8]: 50%; Ki (Vasopressin V2 receptor): > 79400 nM
3.98 | 3.2 | 421 | CC(C)C[C@@H]1C(=O)N[C@H](C2Cc3ccccc3C2)C(=O)N1[C@@H](C(=O)NC(C)C)c1ccc(F)cc1 | CL (Plasma clearance in dog): 5 mL/min/kg; Vd [6]: 0.8 L/kg; Ki (Vasopressin V1b receptor): > 6310 nM; CL (Plasma clearance in rat): 23 mL/min/kg; AUC [10]: 259 ng·h/mL; half-life [2]: 54 min; Ki (Vasopressin V1a receptor): > 6310 nM; bioavailability [3]: 13%; Vd [5]: 0.8 L/kg; bioavailability [8]: 13%; Ki (Vasopressin V2 receptor): > 1260 nM
1.58 | – | – | CC(=O)Nc1ccc([C@H](C(=O)NC(C)C)N2C(=O)[C@@H](C3Cc4ccccc4C3)NC(=O)[C@H]2CC(C)C)cc1 | –
2.51 | 3.4 | 101 | COc1ccc([C@H](C(=O)NC(C)(C)C)N2C(=O)[C@@H](C3Cc4ccccc4C3)NC(=O)[C@H]2CC(C)C)cc1 | –
2 | 2.4 | 59 | CC(=O)Nc1ccc([C@H](C(=O)NC(C)(C)C)N2C(=O)[C@@H](C3Cc4ccccc4C3)NC(=O)[C@H]2CC(C)C)cc1 | –
2 | – | – | c1ccc2c(c1)CNCO2 | –
3.98 | – | – | CC(C)C[C@@H]1C(=O)N[C@H](C2Cc3ccccc3C2)C(=O)N1[C@@H](C(=O)N(C)C(C)C)c1ccccc1 | –
2.51 | 4 | 95 | CC(C)C[C@@H]1C(=O)N[C@H](C2Cc3ccccc3C2)C(=O)N1[C@@H](C(=O)NC(C)(C)C)c1ccc(Cl)cc1 | CL (Plasma clearance in rat): 43 mL/min/kg; half-life [2]: 42 min; bioavailability [3]: 2%; Vd [5]: 0.4 L/kg
3.98 | 3.2 | 114 | CC(C)C[C@@H]1C(=O)N[C@H](C2Cc3ccccc3C2)C(=O)N1[C@@H](C(=O)NC(C)C)c1ccccc1 | CL (Plasma clearance in rat): 29 mL/min/kg; half-life [2]: 60 min; bioavailability [3]: 5%; Vd [5]: 0.8 L/kg
3.98 | 3.5 | – | Cc1ccc([C@H](C(=O)NC(C)C)N2C(=O)[C@@H](C3Cc4ccccc4C3)NC(=O)[C@H]2CC(C)C)cc1 | CL (Plasma clearance in rat): 37 mL/min/kg; half-life [2]: 36 min; Vd [5]: 0.6 L/kg

— ChEMBL document CHEMBL1140377, “2,5-diketopiperazines as potent, selective, and orally bioavailable oxytocin antagonists. 2. Synthesis, chirality, and pharmacokinetics” (J Med Chem, 2005)
